Published values from different studies.
Lines come from different studies, so protocols differ.
Target: Tyrosine-protein kinase Fyn (FYN, Homo sapiens, UniProt P06241)

Compound | assay | conditions | measurement | result
COc1cccc2c(NCc3ccccc3)nc(-n3c(N)nc4ccccc43)nc12 | target engagement in cells, inhibitor, chemoproteomics | 20 mM | inhibition | -15.9%
Cn1cnc(Br)c1C1=CN(c2ncnc3[nH]cnc23)CCS1 | enzyme activity, inhibitor, radiometric | 2 µM | inhibition | 44%
Cc1cnc(NC2CCOCC2)nc1-n1cnc(C(=O)NC(CN)c2cc(F)cc(Cl)c2)c1 (centres unmarked) | enzyme activity, inhibitor, radiometric | 1 µM | remaining activity | 100%
CNC(=O)c1cc2c(Oc3ccc(NC(=O)C4(C(=O)Nc5ccc(F)cc5)CC4)cc3)ccnc2cc1OC | enzyme activity, inhibitor, radiometric | 1 µM | inhibition | 72%
Cc1ccc(C(=O)NCc2ccsc2)cc1C#Cc1cn(C(C)C)c2ncnc(N)c12 | enzyme activity, inhibitor | 1 µM | activity vs control | 3%
C#Cc1cccc(Nc2ncnc3cc(OCCOC)c(OCCOC)cc23)c1 | cell-free assay | 0.5 µM | remaining signal | 94.7%
Cc1nc(Cc2cccc(C(F)(F)F)c2)sc1-c1ccc(C(N)=O)nc1 | cell-free assay, competition with immobilised ligand | 1 µM | remaining binding | 100%
CNCc1ccc(-c2cc(-c3nc(-c4ccc(S(=O)(=O)C(C)C)cc4)cnc3N)on2)cc1 | enzyme activity, inhibitor | 2 µM | inhibition | 27%
CN([C@@H]1CCc2c(CC(=O)O)c3cc(S(C)(=O)=O)ccc3n2C1)S(=O)(=O)c1ccc(F)cc1 | cell-free assay, competition with immobilised ligand | 1 µM | remaining binding | 99%
CC(C)(C)c1nc(-c2cccc(NS(=O)(=O)c3c(F)cccc3F)c2F)c(-c2ccnc(N)n2)s1 | enzyme activity, inhibitor, radiometric | 1 µM | remaining activity | 36%
Cc1cc(NC(=O)c2cccc3cc(-c4cccc5[nH]nc(N)c45)ccc23)ccc1F | enzyme activity, inhibitor | 0.1 µM | activity vs control | 88%
O=c1cc(-c2cccc3c2Sc2ccccc2S3)oc(N2CCOCC2)c1 | enzyme activity, inhibitor | 0.5 µM | remaining activity | 88.6%
CC(=O)Nc1c(C(C)=O)c(=O)n(C)c2nc(-c3ccc(Cl)cc3Cl)c(-c3ccc(Cl)cc3)cc12 | cell-free assay, competition with immobilised ligand | 1 µM | remaining binding | 100%
Cc1sc(C(=O)NC2COC2)cc1-n1cc(NC(=O)Nc2c(F)cccc2Cl)cn1 | enzyme activity, inhibitor | 10 µM | remaining activity | 99.8%
O=C1NC(=O)c2cc(Nc3ccc(F)cc3)c(Nc3ccc(F)cc3)cc21 | cell-free assay | 0.5 µM | remaining signal | 99.4%
C=CC(=O)Nc1cc(Nc2nccc(Nc3cc(Cl)c(F)cc3C(C)(C)O)n2)c(OC)cc1N1CC[C@@H](N(C)C)C1 | enzyme activity, inhibitor | 1 µM | inhibition | 23%

Compound | assay | conditions | measurement | result
COc1cc2ncnc(Nc3ccc(Oc4ccccc4)cc3C)c2cc1OC | enzyme activity, inhibitor | 1 µM | inhibition | 83%
Cc1cc(-n2nc(Cc3cc(F)cc(C(F)(F)F)c3)nc2C)ccc1C(N)=O | cell-free assay, competition with immobilised ligand | 1 µM | remaining binding | 100%
Cc1ccc(NC(=O)c2ccc(C)c(C(F)(F)F)c2)cc1C#Cc1nn(C2CCC(O)CC2)c2ncnc(N)c12 (centres unmarked) | cell-free assay | 10 µM | remaining signal | 0%
O=C1Nc2ccc(Cl)cc2C1=Cc1cc(Cl)c(O)c(Cl)c1 | cell-free assay | 0.5 µM | remaining signal | 73%
COc1cc(Cl)c(C(=O)N[C@@H](CN[C@H]2CC[C@@H](N)CC2)Cc2ccc(C#N)cc2)cc1-c1ccc(CN[C@H](C)c2ccc(C)cc2)o1 | enzyme activity, inhibitor | 1 µM | remaining activity | 104%
Nc1ncnc2occ(-c3ccc(NC(=O)Nc4cc(C(F)(F)F)ccc4F)cc3)c12 | enzyme activity, inhibitor | 20 µM | remaining activity | 2.8%
CNC(=O)Nc1ccc2c(c1)[C@@]1(CC2)OC(=O)N(CC(=O)N(Cc2ccc(F)cc2)[C@@H](C)C(F)(F)F)C1=O | cell-free assay, competition with immobilised ligand | 1 µM | remaining binding | 79%
COc1cc(Nc2c(C#N)cnc3cc(OCCCN4CCN(C)CC4)c(OC)cc23)c(Cl)cc1Cl | cell-free assay | 0.5 µM | remaining signal | 29.4%
CCN(CC)c1ccc(C2=NNC(=O)CC2C)cc1[N+](=O)[O-] (centres unmarked) | enzyme activity, inhibitor | 10 µM | remaining activity | 110%
CNC(=O)Nc1ccc2c(c1)CC[C@@]21OC(=O)N(CC(=O)N(Cc2ccc(F)cc2)[C@@H](C)C(F)(F)F)C1=O | cell-free assay, competition with immobilised ligand | 1 µM | remaining binding | 100%
O=C1c2ccccc2-c2n[nH]c3cccc1c23 | enzyme activity, inhibitor | 0.5 µM | activity vs control | 93.2%
CCN(CC)CCNC(=O)c1c(C)[nH]c(/C=C2\C(=O)Nc3ccc(F)cc32)c1C | enzyme activity, inhibitor | 10 µM | inhibition | 89%
COc1cccc(CNC(=O)c2nc3scc(COCc4ccc(C(=O)O)cc4)c3c(=O)[nH]2)c1 | cell-free assay, competition with immobilised ligand | 1 µM | remaining binding | 81.1%
CC/C(=N\NC(=O)NCc1cccc(O)c1)c1ccc(O)c(C)c1O | enzyme activity, inhibitor | 0.1 µM | inhibition | 0.5%
CCOC(=O)c1cc2cc(-c3cc(C(=O)NCc4ccc(C(=O)O)cc4)nn3C)ccc2[nH]1 | cell-free assay, competition with immobilised ligand | 0.1 µM | remaining binding | 100%
CNC(=O)c1cc(Oc2ccc(NC(=O)Nc3ccc(Cl)c(C(F)(F)F)c3)cc2)ccn1 | enzyme activity, inhibitor | 0.3 µM | inhibition | -22%
